Among the data in ChEMBL document CHEMBL1126924, “R2 C-terminal peptide inhibition of mammalian and yeast ribonucleotide reductase” (J Med Chem, 1993) are RI and IC50 values, retold here.

Square brackets hold non-standard residues; d marks the D form. Peptide text beside a SMILES is read from it. aThr = C[C@H](O)[C@H](N)C(=O)O

In general, IC50 refers to the concentration that gives 50% inhibition. A high value points to weaker potency.

Experiment [1] concerns the target Ribonucleoside-diphosphate reductase RR1 (Homo sapiens) (UniProt P23921+Q7LG56+P31350). Description: Relative inhibitory potency against mammalian ribonucleotide reductase. Format: protein-complex assay.
The target in experiment [2] is T1, Ribonucleoside-diphosphate reductase RR1 (Homo sapiens, UniProt P23921+P31350+Q7LG56).
T1 sequence (P23921 whole entry): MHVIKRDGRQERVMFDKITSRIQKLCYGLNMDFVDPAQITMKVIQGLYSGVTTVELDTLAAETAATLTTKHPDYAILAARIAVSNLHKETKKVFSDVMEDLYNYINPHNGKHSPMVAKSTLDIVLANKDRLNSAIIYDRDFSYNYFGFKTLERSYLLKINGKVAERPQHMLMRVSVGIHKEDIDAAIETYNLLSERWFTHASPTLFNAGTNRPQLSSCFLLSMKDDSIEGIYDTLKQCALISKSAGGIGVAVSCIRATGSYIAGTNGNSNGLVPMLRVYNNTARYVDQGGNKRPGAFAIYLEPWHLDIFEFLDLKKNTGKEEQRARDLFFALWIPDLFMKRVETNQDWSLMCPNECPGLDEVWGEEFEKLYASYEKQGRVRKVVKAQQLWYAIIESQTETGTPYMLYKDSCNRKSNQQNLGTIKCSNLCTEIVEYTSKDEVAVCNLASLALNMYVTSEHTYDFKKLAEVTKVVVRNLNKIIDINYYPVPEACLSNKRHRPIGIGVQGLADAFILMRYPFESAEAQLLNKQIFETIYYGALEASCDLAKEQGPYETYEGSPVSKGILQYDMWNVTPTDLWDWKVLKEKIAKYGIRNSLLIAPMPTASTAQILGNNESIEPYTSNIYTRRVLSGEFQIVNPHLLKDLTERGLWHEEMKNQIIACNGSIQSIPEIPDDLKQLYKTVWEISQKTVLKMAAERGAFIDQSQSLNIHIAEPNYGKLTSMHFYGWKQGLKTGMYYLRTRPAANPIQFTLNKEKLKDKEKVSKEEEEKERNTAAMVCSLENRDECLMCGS
T1 sequence (Q7LG56 whole entry): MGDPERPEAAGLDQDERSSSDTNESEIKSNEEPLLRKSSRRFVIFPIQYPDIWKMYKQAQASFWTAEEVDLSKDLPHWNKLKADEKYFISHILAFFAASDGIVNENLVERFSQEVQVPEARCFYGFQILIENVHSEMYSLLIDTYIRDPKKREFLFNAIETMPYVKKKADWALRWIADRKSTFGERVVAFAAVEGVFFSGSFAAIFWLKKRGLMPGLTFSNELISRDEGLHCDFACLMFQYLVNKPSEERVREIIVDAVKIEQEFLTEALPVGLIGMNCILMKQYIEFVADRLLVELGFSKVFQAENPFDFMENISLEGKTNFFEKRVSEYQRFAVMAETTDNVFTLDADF
T1 sequence (P31350 whole entry): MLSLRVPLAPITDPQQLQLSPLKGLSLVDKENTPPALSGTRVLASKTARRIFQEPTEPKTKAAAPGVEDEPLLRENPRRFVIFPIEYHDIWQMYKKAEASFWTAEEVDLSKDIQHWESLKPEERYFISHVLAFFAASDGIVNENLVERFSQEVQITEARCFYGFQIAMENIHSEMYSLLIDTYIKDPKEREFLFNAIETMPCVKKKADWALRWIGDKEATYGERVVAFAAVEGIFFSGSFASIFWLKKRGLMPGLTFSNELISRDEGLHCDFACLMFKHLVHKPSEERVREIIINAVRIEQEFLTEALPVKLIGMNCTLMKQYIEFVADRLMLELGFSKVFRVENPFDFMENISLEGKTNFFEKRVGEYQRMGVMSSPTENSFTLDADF
Description: Inhibition of mammalian ribonucleotide reductase. Format: protein-complex assay. The essentials:
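Calf thymus R1 (1 μg) with cloned mouse R2 (2 μg) expressed in E. coli from pET-M2. CDP reduction was run at 35 °C with DTT as reductant. [³H]dCDP was separated on aminophenylboronate and counted by scintillation.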

In experiment [1], `CC(=O)N[C@@H](Cc1ccccc1)C(=O)N[C@H](C(=O)N[C@@H](CC(C)C)C(=O)N[C@@H](CC(=O)O)C(=O)N[C@@H](C)C(=O)N[C@@H](CC(=O)O)C(=O)N[C@@H](Cc1ccccc1)C(=O)N[C@@H](C)C(=O)N[C@@H](C)C(=O)O)[C@H](C)O` (Ac-F[aThr]LDADFAA-OH) came in with an RI of 2.1%.
`CC(=O)N[C@@H](Cc1ccccc1)C(=O)N[C@H](C(=O)N[C@@H](CC(C)C)C(=O)N[C@@H](CC(=O)O)C(=O)N[C@@H](C)C(=O)N[C@@H](CC(N)=O)C(=O)N[C@@H](Cc1ccccc1)C(=O)O)[C@H](C)O` registered an RI in experiment [1] of 23%.
Still for that read-out and setting: with `CC(=O)N[C@H](C(=O)N[C@@H](CC(C)C)C(=O)N[C@@H](CC(=O)O)C(=O)N[C@@H](C)C(=O)N[C@@H](CC(=O)O)C(=O)N[C@@H](Cc1ccccc1)C(=O)O)[C@H](C)O` the figure was less than 3%; with `CC(=O)N[C@@H](Cc1ccccc1)C(=O)N[C@H](C(=O)N[C@@H](CC(C)C)C(=O)N[C@@H](CC(=O)O)C(=O)N[C@@H](CC(=O)O)C(=O)N[C@@H](Cc1ccccc1)C(=O)O)[C@H](C)O`, 3%.
In experiment [1], `CC(=O)N[C@@H](Cc1ccccc1)C(=O)N[C@H](C(=O)N[C@@H](C)C(=O)N[C@@H](CC(=O)O)C(=O)N[C@@H](C)C(=O)N[C@@H](CC(=O)O)C(=O)N[C@@H](Cc1ccccc1)C(=O)O)[C@H](C)O` gave an RI of 4.9%.
On the same count and under the same terms, as for `CC(=O)N[C@@H](Cc1ccccc1)C(=O)N[C@H](C(=O)N[C@@H](CC(C)C)C(=O)N[C@@H](CC(=O)O)C(=O)N[C@@H](C)C(=O)N[C@@H](CC(C)C)C(=O)N[C@@H](Cc1ccccc1)C(=O)O)[C@H](C)O`, the figure is 34%.
The same measure, in the same setting: as for `CC(=O)N[C@@H](Cc1ccc(N=[N+]=[N-])cc1)C(=O)N[C@H](C(=O)N[C@@H](CC(C)C)C(=O)N[C@@H](CC(=O)O)C(=O)N[C@@H](C)C(=O)N[C@@H](CC(=O)O)C(=O)N[C@@H](Cc1ccccc1)C(=O)O)[C@H](C)O`, the figure is 10%.
On the same count and under the same terms, with `CC(=O)N[C@@H](Cc1ccccc1)C(=O)N[C@H](C(=O)N[C@@H](CC(C)C)C(=O)N[C@@H](CC(=O)O)C(=O)N[C@@H](C)C(=O)N[C@@H](C)C(=O)N[C@@H](Cc1ccccc1)C(=O)O)[C@H](C)O` the figure was 28%; with `CC(=O)N[C@@H](CC(N)=O)C(=O)N[C@@H](CO)C(=O)N[C@@H](Cc1ccccc1)C(=O)N[C@H](C(=O)N[C@@H](CC(C)C)C(=O)N[C@@H](CC(=O)O)C(=O)N[C@@H](C)C(=O)N[C@@H](CC(=O)O)C(=O)N[C@@H](Cc1ccccc1)C(=O)O)[C@H](C)O`, 100%; with `CC(=O)N[C@@H](CO)C(=O)N[C@@H](Cc1ccccc1)C(=O)N[C@H](C(=O)N[C@@H](CC(C)C)C(=O)N[C@@H](CC(=O)O)C(=O)N[C@@H](C)C(=O)N[C@@H](CC(=O)O)C(=O)N[C@@H](Cc1ccccc1)C(=O)O)[C@H](C)O`, 100%.
In experiment [2], Ac-FTLDADL-OH gave an IC50 of more than 400 µM.
In the case of `CC(=O)N[C@@H](Cc1ccccc1)C(=O)N[C@H](C(=O)N[C@@H](CC(C)C)C(=O)N[C@@H](CC(=O)O)C(=O)NCC(=O)N[C@@H](CC(=O)O)C(=O)N[C@@H](Cc1ccccc1)C(=O)O)[C@H](C)O`, the RI in experiment [1] came out at 9%.
On the same count and under the same terms, as for Ac-FLDADF-OH, the figure is 2.5%.
The compound `CC(C)C[C@H](NC(=O)[C@@H](NC(=O)[C@H](Cc1ccccc1)NC(=O)[C@@H](N)CO)[C@H](C)O)C(=O)N[C@@H](CC(=O)O)C(=O)N[C@@H](C)C(=O)N[C@@H](CC(=O)O)C(=O)N[C@@H](Cc1ccccc1)C(=O)O` displayed an RI in experiment [1] of 25%.
For the compound Ac-LDADF-OH, the IC50 in experiment [2] is more than 400 µM. The RI in experiment [1] was less than 3%.
Regarding `CC(=O)N[C@@H](Cc1ccccc1)C(=O)N[C@H](C(=O)N[C@@H](CC(C)C)C(=O)N[C@@H](CC(=O)O)C(=O)N[C@@H](Cc1ccccc1)C(=O)O)[C@H](C)O`, in experiment [1], the RI amounted to 2.5%.
`CC(=O)N[C@@H](Cc1ccccc1)C(=O)N[C@H](C(=O)N[C@@H](Cc1ccccc1)C(=O)N[C@@H](CC(=O)O)C(=O)N[C@@H](C)C(=O)N[C@@H](CC(=O)O)C(=O)N[C@@H](Cc1ccccc1)C(=O)O)[C@H](C)O` came in with an RI in experiment [1] of 18%.
The same measure, in the same setting: with `CC(C)C[C@H](NC(=O)[C@@H](NC(=O)[C@@H](N)Cc1ccccc1)[C@H](C)O)C(=O)N[C@@H](CC(=O)O)C(=O)N[C@@H](C)C(=O)N[C@@H](CC(=O)O)C(=O)N[C@@H](Cc1ccccc1)C(=O)O` (H-F[aThr]LDADF-OH) the figure was less than 3%; with `CC(=O)N[C@@H](Cc1ccccc1)C(=O)N[C@H](C(=O)N[C@@H](CC(C)C)C(=O)N[C@@H](C)C(=O)N[C@@H](C)C(=O)N[C@@H](CC(=O)O)C(=O)N[C@@H](Cc1ccccc1)C(=O)O)[C@H](C)O`, 2.9%; with `CC(=O)N[C@@H](Cc1ccc(N)cc1)C(=O)N[C@H](C(=O)N[C@@H](CC(C)C)C(=O)N[C@@H](CC(=O)O)C(=O)N[C@@H](C)C(=O)N[C@@H](CC(=O)O)C(=O)N[C@@H](Cc1ccccc1)C(=O)O)[C@H](C)O`, 10%.
On the same count and under the same terms, with `CC(=O)N[C@@H](Cc1ccccc1)C(=O)N[C@H](C(=O)N[C@@H](CC(C)C)C(=O)N[C@@H](CC(=O)O)C(=O)N[C@@H](C)C(=O)N[C@@H](CC(=O)O)C(=O)N[C@@H](CC(C)C)C(=O)O)[C@H](C)O` (Ac-F[aThr]LDADL-OH) the figure was less than 3%; with `CC(=O)N[C@@H](Cc1ccccc1)C(=O)N[C@H](C(=O)N[C@@H](CC(C)C)C(=O)N[C@@H](CC(=O)O)C(=O)N[C@@H](C)C(=O)N[C@@H](CC(=O)O)C(=O)N[C@@H](Cc1ccccc1)C(=O)O)[C@H](C)O` (Ac-F[aThr]LDADF-OH), 100%; with `CC(=O)N[C@@H](Cc1ccccc1)C(=O)N[C@H](C(=O)N[C@@H](CC(C)C)C(=O)N[C@@H](CC(N)=O)C(=O)N[C@@H](C)C(=O)N[C@@H](CC(=O)O)C(=O)N[C@@H](Cc1ccccc1)C(=O)O)[C@H](C)O`, 40%.
Compound `CC(=O)N[C@H](C(=O)N[C@@H](CC(C)C)C(=O)N[C@@H](CC(=O)O)C(=O)N[C@@H](C)C(=O)N[C@@H](CC(=O)O)C(=O)N[C@@H](Cc1ccccc1)C(=O)O)[C@@H](C)O` registered an IC50 in experiment [2] of more than 400 µM.
In turn, `CC(=O)N[C@@H](Cc1ccccc1)C(=O)N[C@H](C(=O)N[C@H](C(=O)N[C@@H](CC(=O)O)C(=O)N[C@@H](C)C(=O)N[C@@H](CC(=O)O)C(=O)N[C@@H](Cc1ccccc1)C(=O)O)C(C)C)[C@H](C)O` came in with an RI in experiment [1] of 35%.
In the case of H-FTLDADF-OH, in experiment [2], the IC50 is more than 400 µM.
`CC(=O)N[C@@H](Cc1ccccc1)C(=O)N[C@H](C(=O)N[C@@H](CC(C)C)C(=O)N[C@@H](CC(=O)O)C(=O)N[C@@H](C)C(=O)N[C@@H](CCC(=O)O)C(=O)N[C@@H](Cc1ccccc1)C(=O)O)[C@H](C)O`: in experiment [1], the RI came to 1.7%.
Ac-LTLDADF-OH had an IC50 in experiment [2] of more than 400 µM.
The compound `CC(=O)N[C@@H](CC(C)C)C(=O)N[C@H](C(=O)N[C@@H](CC(C)C)C(=O)N[C@@H](CC(=O)O)C(=O)N[C@@H](C)C(=O)N[C@@H](CC(=O)O)C(=O)N[C@@H](Cc1ccccc1)C(=O)O)[C@H](C)O` (Ac-L[aThr]LDADF-OH) had an RI in experiment [1] of less than 3%.
Turning to `CC(=O)N[C@@H](Cc1ccccc1)C(=O)N[C@H](C(=O)N[C@@H](CC(C)C)C(=O)N[C@@H](CC(=O)O)C(=O)N[C@@H](CC(C)C)C(=O)N[C@@H](CC(=O)O)C(=O)N[C@@H](Cc1ccccc1)C(=O)O)[C@H](C)O`, the RI in experiment [1] was 35%.
